For 23 compounds, IC50 results are on record in BindingDB's records for doi:10.1016/j.ejmech.2016.09.032 (China Pharmaceutical University, 2017).

Assay [1] has as its target T1, Integrin alpha-IIb/beta-3 (Homo sapiens, UniProt P08514+P05106). Briefly: Antagonist activity at GP2b/GP3a receptor in human platelet rich plasma assessed as inhibition of ADP-induced platelet aggregation preincubated for 1 min followed by ADP addition by aggregometric method. The essentials: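 Human PRP from apheresis platelets, PPP from centrifugation at 3000r/min for 10 min used as reference. Compound in saline or 0.2% aqueous DMSO added to PRP, incubated 1 min, then ADP 20 μM (per table footnotes; methods list 10 μM) added. Light transmission aggregometry at 37°C, maximal aggregation vs PPP. Inhibition relative to control aggregation ratio. IC50 from at least four concentrations.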

Assay [2] addresses T1, Integrin alpha-IIb/beta-3. Kind of assay: Antagonist activity at GP2b/GP3a receptor in human platelet rich plasma assessed as inhibition of U46619-induced platelet aggregation preincubated for 1 min […] by aggregometric method. The essentials:
(§1)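 Aggregometry at 37°C in human apheresis PRP, PPP as reference. Compound in saline or 0.2% aqueous DMSO preincubated 1 min before inducer: collagen 1 μg/ml, thrombin 0.26 U/ml or U46619 2 μM (figure and table values; methods state 9 μg/ml, 1 U/ml, 6 μM). Percent inhibition vs control. IC50 from at least four concentrations, means of two to three dose-response curves.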

The target of assay [3] is T1, Integrin alpha-IIb/beta-3. Kind of assay: Antagonist activity at GP2b/GP3a receptor in human platelet rich plasma assessed as inhibition of thrombin-induced platelet aggregation preincubated for 1 min […] by aggregometric method. The essentials: as §1
The target of assay [4] is T1, Integrin alpha-IIb/beta-3. Briefly: Antagonist activity at GP2b/GP3a receptor in human platelet rich plasma assessed as inhibition of collagen-induced platelet aggregation preincubated for 1 min […] by aggregometric method. A digest of the protocol:
as §1

T1 sequence (P05106 27-788 limits assumed): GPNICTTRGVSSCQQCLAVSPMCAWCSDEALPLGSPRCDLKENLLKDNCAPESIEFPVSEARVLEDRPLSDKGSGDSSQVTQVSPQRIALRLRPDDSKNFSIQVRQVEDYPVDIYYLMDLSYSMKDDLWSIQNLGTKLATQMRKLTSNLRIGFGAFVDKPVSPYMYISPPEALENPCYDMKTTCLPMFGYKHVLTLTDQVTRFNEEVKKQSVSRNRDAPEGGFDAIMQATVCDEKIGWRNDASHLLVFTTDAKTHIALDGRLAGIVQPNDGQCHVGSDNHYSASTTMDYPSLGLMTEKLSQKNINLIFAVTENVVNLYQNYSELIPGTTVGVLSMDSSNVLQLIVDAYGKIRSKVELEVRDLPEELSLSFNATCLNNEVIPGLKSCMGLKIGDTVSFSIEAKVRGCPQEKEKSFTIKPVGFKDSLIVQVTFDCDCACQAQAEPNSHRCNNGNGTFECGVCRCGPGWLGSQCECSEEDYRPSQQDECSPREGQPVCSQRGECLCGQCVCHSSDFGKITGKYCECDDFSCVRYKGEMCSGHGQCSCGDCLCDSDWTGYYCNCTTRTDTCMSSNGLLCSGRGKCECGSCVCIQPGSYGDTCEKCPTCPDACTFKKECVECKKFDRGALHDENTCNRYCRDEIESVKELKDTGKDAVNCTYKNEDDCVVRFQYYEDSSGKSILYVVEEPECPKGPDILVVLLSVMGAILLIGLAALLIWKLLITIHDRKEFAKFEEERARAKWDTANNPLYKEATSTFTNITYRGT
T1 sequence (P08514 32-887 limits assumed): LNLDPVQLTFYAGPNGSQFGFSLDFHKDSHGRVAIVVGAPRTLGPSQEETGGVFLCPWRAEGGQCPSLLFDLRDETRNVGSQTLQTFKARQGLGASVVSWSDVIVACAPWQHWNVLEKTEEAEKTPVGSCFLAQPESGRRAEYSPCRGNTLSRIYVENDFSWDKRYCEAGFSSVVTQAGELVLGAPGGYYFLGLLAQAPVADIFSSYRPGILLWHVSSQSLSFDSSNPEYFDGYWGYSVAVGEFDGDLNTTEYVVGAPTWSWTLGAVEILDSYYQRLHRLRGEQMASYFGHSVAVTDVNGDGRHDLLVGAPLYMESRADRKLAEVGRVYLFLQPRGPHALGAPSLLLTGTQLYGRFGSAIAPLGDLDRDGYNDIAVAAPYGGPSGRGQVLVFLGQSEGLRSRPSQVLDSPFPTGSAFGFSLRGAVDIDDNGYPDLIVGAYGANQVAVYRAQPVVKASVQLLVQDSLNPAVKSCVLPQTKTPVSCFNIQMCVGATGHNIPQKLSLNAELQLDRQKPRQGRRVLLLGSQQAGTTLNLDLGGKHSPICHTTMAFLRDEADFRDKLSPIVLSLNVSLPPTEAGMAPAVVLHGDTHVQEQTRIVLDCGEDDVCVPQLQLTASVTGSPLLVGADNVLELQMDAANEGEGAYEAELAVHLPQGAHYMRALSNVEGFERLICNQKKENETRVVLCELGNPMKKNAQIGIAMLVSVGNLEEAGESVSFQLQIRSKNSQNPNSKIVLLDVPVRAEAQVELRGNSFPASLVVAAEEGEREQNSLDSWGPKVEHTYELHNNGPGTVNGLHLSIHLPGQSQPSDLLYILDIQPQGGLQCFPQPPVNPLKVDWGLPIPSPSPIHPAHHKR
T1 sequence (P08514 891-1039 limits assumed): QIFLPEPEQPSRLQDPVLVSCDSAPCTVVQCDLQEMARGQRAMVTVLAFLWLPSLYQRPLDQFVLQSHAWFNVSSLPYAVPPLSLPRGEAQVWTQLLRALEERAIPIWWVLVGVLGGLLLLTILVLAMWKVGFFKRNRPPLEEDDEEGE

Consider `O=C(O)C(Cc1ccc2cc(OCCC3CCNCC3)ccc2c1)NS(=O)(=O)c1ccc(Br)cc1` (centres undefined), for which, in assay [1], the IC50 (in general, the concentration needed to halve the response being measured) is above 100 µM.

Turning to `O=C(O)C(Cc1ccc2cc(OCCCN3CCNCC3)ccc2c1)NS(=O)(=O)c1ccc(F)cc1` (centres undefined), in assay [1], the IC50 came to 0.28 µM.

`CCCC(=O)NC(Cc1ccc2cc(OCCCN3CCNCC3)ccc2c1)C(=O)O` (centres undefined): in assay [1], the IC50 worked out at 5.4 µM.

With `CCCC(=O)NC(Cc1ccc2cc(OCc3ccc(C(=N)N)cc3)ccc2c1)C(=O)O` (centres undefined), the IC50 in assay [1] turned out to be 1.08 µM.

Turning to `Cc1ccc(S(=O)(=O)NC(Cc2ccc3cc(OCc4ccc(C(=N)N)cc4)ccc3c2)C(=O)O)cc1` (centres undefined), in assay [1], the IC50 was 4.01 µM.

On to `COc1ccc(S(=O)(=O)NC(Cc2ccc3cc(OCCCN4CCNCC4)ccc3c2)C(=O)O)cc1` (centres undefined), for which the IC50 in assay [1] came to 1.65 µM.

Turning to `N=C(N)c1ccc(COc2ccc3cc(CC(NC(=O)c4ccc([N+](=O)[O-])cc4)C(=O)O)ccc3c2)cc1` (centres undefined), the IC50 in assay [1] stood at 2.1 µM.

Take `O=C(NC(Cc1ccc2cc(OCCCN3CCNCC3)ccc2c1)C(=O)O)c1cc(Cl)cc(Cl)c1` (centres undefined): in assay [1], the IC50 came out at 24.6 µM.

`O=C(NC(Cc1ccc2cc(OCCCN3CCNCC3)ccc2c1)C(=O)O)c1ccc(F)cc1` (centres undefined): the IC50 in assay [1] turned out to be 7.6 µM.

As to `O=C(O)C(Cc1ccc2cc(OCCCCN3CCNCC3)ccc2c1)NS(=O)(=O)c1ccc(Br)cc1` (centres undefined), the IC50 in assay [1] was 18.8 µM.

With `O=C(O)C(Cc1ccc2cc(OCC3CCNCC3)ccc2c1)NS(=O)(=O)c1ccc(Br)cc1` (centres undefined), the IC50 in assay [1] is above 100 µM.

With `O=C(O)C(Cc1ccc2cc(OCCCN3CCNCC3)ccc2c1)NS(=O)(=O)c1ccc(Br)cc1` (centres undefined), in assay [1], the IC50 was found to be 0.37 µM.

For `N=C(N)c1ccc(COc2ccc3cc(CC(NS(=O)(=O)c4ccccc4)C(=O)O)ccc3c2)cc1` (centres undefined), the IC50 in assay [2] stood at 23.6 µM; in assay [3], 22.9 µM; in assay [1], 0.84 µM; in assay [4] it was 27.7 µM.

Turning to `CCCCS(=O)(=O)NC(Cc1ccc2cc(OCCCN3CCNCC3)ccc2c1)C(=O)O` (centres undefined), the IC50 in assay [1] amounted to 0.52 µM.

For the compound `COc1ccc(C(=O)NC(Cc2ccc3cc(OCCCN4CCNCC4)ccc3c2)C(=O)O)cc1` (centres undefined), the IC50 in assay [1] worked out at 12.7 µM.

As to `O=C(NC(Cc1ccc2cc(OCCCN3CCNCC3)ccc2c1)C(=O)O)c1ccccc1` (centres undefined), the IC50 in assay [1] amounted to 7.9 µM.

In the case of `O=C(NC(Cc1ccc2cc(OCCCN3CCNCC3)ccc2c1)C(=O)O)c1ccc([N+](=O)[O-])cc1` (centres undefined), the IC50 in assay [1] turned out to be 3.4 µM.

As to `O=C(O)C(Cc1ccc2cc(OCCN3CCNCC3)ccc2c1)NS(=O)(=O)c1ccc(Br)cc1` (centres undefined), the IC50 in assay [1] was 12.8 µM.

As to `O=C(O)C(Cc1ccc2cc(OCCCC3CCNCC3)ccc2c1)NS(=O)(=O)c1ccc(Br)cc1` (centres undefined), the IC50 in assay [1] is above 100 µM.

`O=C(O)C(Cc1ccc2cc(OCCCN3CCNCC3)ccc2c1)NS(=O)(=O)c1ccc([N+](=O)[O-])cc1` (centres undefined): the IC50 in assay [1] came out at 0.2 µM.

Turning to `CCCCS(=O)(=O)NC(Cc1ccc2cc(OCc3ccc(C(=N)N)cc3)ccc2c1)C(=O)O` (centres undefined), the IC50 in assay [1] came out at 3.29 µM.

For `O=C(NC(Cc1ccc2cc(OCCCN3CCNCC3)ccc2c1)C(=O)O)c1cccc(F)c1` (centres undefined), the IC50 in assay [1] was found to be 6.38 µM.

Turning to `O=C(O)C(Cc1ccc2cc(OCCCN3CCNCC3)ccc2c1)NS(=O)(=O)c1ccccc1` (centres undefined), the IC50 in assay [2] was 1.01 µM; in assay [3], 0.53 µM; in assay [1], 0.18 µM; in assay [4], 1.32 µM.
